Laboratory results: publication PMC2906681 (Biochemical pharmacology, 2010)
Where a chain is given by its changes, count along the chain named. Blank lines part the entries; values can stand above or below the compound they belong to.

How the values were obtained:
[1] = system: Shp1; details: cited from earlier work
[2] = system: most of other PTPs; details: cited from earlier work
[3] = biological target: T1, Shp2 (Homo sapiens, UniProt Q06124); experiment: Cell-based Shp2 inhibition assays
T1 sequence (Q06124 1-593): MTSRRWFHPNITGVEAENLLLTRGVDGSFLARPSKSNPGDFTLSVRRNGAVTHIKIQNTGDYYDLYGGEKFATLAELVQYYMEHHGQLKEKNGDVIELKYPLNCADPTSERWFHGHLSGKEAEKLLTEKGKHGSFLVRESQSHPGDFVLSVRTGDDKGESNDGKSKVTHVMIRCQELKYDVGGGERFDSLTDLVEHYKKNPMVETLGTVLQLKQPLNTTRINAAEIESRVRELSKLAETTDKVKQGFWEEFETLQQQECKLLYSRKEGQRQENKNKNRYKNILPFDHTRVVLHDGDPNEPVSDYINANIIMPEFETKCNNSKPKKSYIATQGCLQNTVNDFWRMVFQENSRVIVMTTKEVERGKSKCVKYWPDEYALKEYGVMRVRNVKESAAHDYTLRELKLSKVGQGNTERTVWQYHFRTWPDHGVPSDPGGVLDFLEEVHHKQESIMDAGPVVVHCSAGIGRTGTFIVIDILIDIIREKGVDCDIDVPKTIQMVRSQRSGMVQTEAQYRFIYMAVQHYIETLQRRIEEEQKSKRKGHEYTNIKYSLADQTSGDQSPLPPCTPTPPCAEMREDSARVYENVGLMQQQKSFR

[4] = biological target: T2, non-fusion Shp2 PTP protein (Homo sapiens, UniProt Q06124); experiment: Enzyme kinetics analysis of Shp2 PTP inhibition; format: biochemical; details: Lineweaver-Burk, AIC comparison
T2 sequence (Q06124 247-517 limits assumed): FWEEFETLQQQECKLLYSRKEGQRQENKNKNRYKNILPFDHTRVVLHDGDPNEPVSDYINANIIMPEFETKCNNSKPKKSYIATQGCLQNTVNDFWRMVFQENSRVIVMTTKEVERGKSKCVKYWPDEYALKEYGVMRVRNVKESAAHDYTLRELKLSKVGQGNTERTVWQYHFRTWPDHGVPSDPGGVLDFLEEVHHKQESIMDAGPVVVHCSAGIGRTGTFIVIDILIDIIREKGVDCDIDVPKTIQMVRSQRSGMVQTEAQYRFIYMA

[5] = system: cells; experiment: Confocal laser scanning microscopy of compound uptake; format: in vitro ADME; details: 25 µM, 3 h
Outline: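 TF-1/Shp2E76K cells grown in glass-bottom dishes were exposed to test compound at 25 µM for 3 h, then Hoechst 33342 (5 µg/ml) was added. Internal confocal sections were imaged with a 63X/1.40NA oil objective (2,520×), using 458 nm argon and 405 nm diode excitation with tunable emission filters. Compound fluorescence was viewed green.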

[6] = system: TF-1/Shp2^E76K cells; experiment: Cell growth assay; format: cell-based
Outline: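 TF-1/Shp2E76K cells were plated at 1,000 cells/well in triplicate in RPMI1640/10% FBS without GM-CSF, with test compound. The compound volume was ≤0.1% of the total. Cells were incubated 4 days at 37 °C/5% CO2, then relative viable cell number was read with CellTiterGlo. Data came from two triplicate experiments.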

[7] = biological target: T3, Shp2^E76K (Homo sapiens, UniProt Q06124, E76K); experiment: Shp2^E76K PTP activity in immune complexes from TF-1/Shp2^E76K cells; format: cell-based; details: GM-CSF-free medium
T3 sequence (Q06124 1-593 E76K): T1 sequence (Q06124 1-593) with E76K
Outline: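 TF-1/Shp2E76K cells were treated in GM-CSF-free RPMI1640/10% FBS with test compound at various concentrations. Flag-Shp2E76K was immunoprecipitated with anti-Flag M2/protein G (0.2 mg lysate, 2 h, 4 °C) and washed. Complexes were incubated with 50 µM DiFMUP for 20 min at room temperature, and fluorescence was measured. Part of each immunoprecipitate was blotted for Shp2. Two experiments.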

[8] = biological target: T4, His-tagged Shp2 (amino acids 1–525) (Homo sapiens, UniProt Q06124); experiment: Surface plasmon resonance; details: SPR, 1:1 binding model
T4 sequence (Q06124 1-525): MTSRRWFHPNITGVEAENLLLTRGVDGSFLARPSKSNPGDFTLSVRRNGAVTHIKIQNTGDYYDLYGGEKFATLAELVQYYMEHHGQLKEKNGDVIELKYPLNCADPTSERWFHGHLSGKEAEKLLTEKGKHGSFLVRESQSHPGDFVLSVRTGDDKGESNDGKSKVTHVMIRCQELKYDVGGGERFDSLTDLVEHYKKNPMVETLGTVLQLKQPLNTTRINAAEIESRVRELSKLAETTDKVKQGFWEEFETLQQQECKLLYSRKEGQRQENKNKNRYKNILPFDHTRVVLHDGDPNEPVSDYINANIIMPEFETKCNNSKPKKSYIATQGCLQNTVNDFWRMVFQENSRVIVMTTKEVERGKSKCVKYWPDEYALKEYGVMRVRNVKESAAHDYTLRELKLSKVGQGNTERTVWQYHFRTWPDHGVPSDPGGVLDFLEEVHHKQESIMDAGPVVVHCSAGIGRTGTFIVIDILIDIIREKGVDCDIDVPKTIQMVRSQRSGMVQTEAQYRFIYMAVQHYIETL

[9] = system: TF-1/Shp2^E76K cells; experiment: Fluorescence uptake assay; format: in vitro ADME; details: 5 h incubation, ex/em 485/535 nm
Outline: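 TF-1/Shp2E76K cells (6 × 10^5 in 1 ml RPMI1640/10% FBS) were incubated 5 h at 37 °C/5% CO2 with test compound or DMSO. Fluorescence (485/535 nm) was read in the whole suspension, then in cell-free medium (supernatant plus washes) and in twice-washed pellets. Fraction totals were expressed relative to the 100 µM suspension, set as 100%. Two duplicate experiments (n = 4).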

[10] = biological target: T1, Shp2; experiment: EGF-stimulated Shp2 PTP activity in immune complexes from MDA-MB-468 cells; format: cell-based; details: EGF 50 ng/ml 10 min
Outline: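 Sub-confluent MDA-MB-468 cells were serum-starved 18 h in DMEM/0.1% BSA, pretreated overnight with test compound (20 or 100 µM), then EGF-stimulated (50 ng/ml, 10 min). Lysate (0.2 mg, Hepes pH 7.4 PTP lysis buffer) was immunoprecipitated with anti-Shp2/protein G for 2 h at 4 °C and washed. Complexes were reacted with 50 µM DiFMUP for 20 min at room temperature, and DiFMU fluorescence was read. Pellets were immunoblotted for Shp2. Two experiments, duplicates.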

[11] = system: pErk1/2 and Bcl-XL; experiment: pErk1/2 and Bcl-XL immunoblotting in TF-1/Shp2^E76K cells; format: cell-based; details: concentration-dependent
[12] = system: STAT1 tyrosine phosphorylation; experiment: IFN-γ-stimulated STAT1 tyrosine phosphorylation in HT-29 cells; format: cell-based; details: 20 µM, 2 h pre-treatment, IFN-γ 20 U/ml
[13] = biological target: T5, GST-Shp2 PTP domain protein (Homo sapiens, UniProt Q06124); experiment: In vitro Shp2 PTP activity inhibition assay; format: biochemical
T5 sequence (Q06124 247-517 limits assumed): T2 sequence (Q06124 247-517 limits assumed)

[14] = system: MDA-MB-468 cells; experiment: Transwell cell migration assay; format: cell-based; details: EGF 10 ng/ml, 16 h
[15] = system: HT-29 cells; experiment: Cell growth assay; format: cell-based; details: for fraction of inhibition: 4 days
Outline: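 HT-29 cells at 1,000 cells/well, in triplicate, in RPMI1640/10% FBS with IFN-γ (100 U/ml) and/or test compound or vehicle. Compound volume kept ≤0.1% of total. Incubated 4 days at 37 °C/5% CO2. Relative viable cell number was read by CellTiterGlo luminescence. Synergism of the two agents was calculated with the Bliss definition.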

[16] = system: Erk1/2 activation; experiment: EGF-stimulated Erk1/2 activation in MDA-MB-468 cells; format: cell-based; details: 0–20 µM tested, EGF 2 ng/ml 5 min
Outline: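 Serum-starved MDA-MB-468 cells were pretreated with test compound (0–20 µM), then stimulated with EGF (2 ng/ml, 5 min). Cleared lysates were immunoblotted for dual-phosphorylated Erk1/2 and total Erk1/2.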

[17] = system: ISRE-luciferase reporter; experiment: ISRE luciferase reporter assay in HT-29 cells; format: cell-based
Outline: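 HT-29 cells (5 × 10^5 per well) were co-transfected by lipofection with 1.6 µg pISRE-Luc and 0.4 µg β-gal plasmids. They were then stimulated with 50 U/ml IFN-γ for 6 h or left unstimulated. Luciferase was normalized to β-galactosidase activity; two duplicate experiments (n = 4).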

[18] = system: p21; experiment: p21 expression in HT-29 cells; format: cell-based; details: 12.5 µM with IFN-γ, 24 h, versus IFN-γ alone
Outline: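 HT-29 cells were treated 24 h with IFN-γ at indicated amounts, with or without test compound at 12.5 µM. Cell lysates were immunoblotted for p21, with β-actin as loading reference.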

[19] = system: paxillin dephosphorylation; experiment: EGF-induced paxillin tyrosine dephosphorylation in MDA-MB-468 cells; format: cell-based; details: 20 µM, 2 h; EGF 50 ng/ml 10 min
Outline: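 Serum-starved MDA-MB-468 cells received test compound (20 µM, 2 h) and/or EGF (50 ng/ml, 10 min). Cells were lysed on ice in Tris buffer (pH 7.5) containing Na3VO4, NaF, pyrophosphate and protease inhibitors. Paxillin was immunoprecipitated, resolved by SDS-PAGE and immunoblotted with anti-phosphotyrosine and anti-paxillin antibodies.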

[20] = system: TF-1/Shp2^E76K cells; experiment: EB/AO staining apoptosis assay; format: cell-based; details: 3 days, base level 4.2%

Compound: O=C(O)c1cc(O)c(=O)c2c(O)c(O)ccc2c1 [DCA, 7-deshydroxypyrogallin-4-carboxylic acid]
Shp1 inhibition compared with Shp2 [1]: same potency

Compound: O=C1C(=NNc2ccc(S(=O)(=O)O)cc2)C(c2ccc([N+](=O)[O-])cc2)=NN1c1ccccc1 [PHPS1, phenylhydrazonopyrazolone sulfonate 1]
selectivity against most of other PTPs [2]: > 10
selectivity against Shp1 [1]: 14 fold

activity in cell-based Shp2 inhibition assays [3]: no detectable activity
best fitted inhibition model [4]: competitive inhibition model
green fluorescence in confocal images of internal sections of cells [5]: did not have green fluorescence
Shp2^E76K PTP activity in treated cells [7]: no decrease
association rate Ka [8]: 22400 M⁻¹ s⁻¹
fluorescent signal associated with the cell pellets [9]: only trace amount
effect on EGF-stimulated Shp2 PTP activity ([10]; 100 µM pre-treatment overnight): did not affect
Compound: O=C1Nc2ccc(S(=O)(=O)NCc3ccc(F)cc3)cc2/C1=N/Nc1cccc(C(=O)O)c1 [SPI-112, (Z)-3-(2-(5-(N-(4-fluorobenzyl)sulfamoyl)-2-oxoindolin-3-ylidene)hydrazinyl)benzoic acid]
effect on viable cells ([6]; GM-CSF-free medium, 4 days): did not affect

IC50 [13]: > 100 µM
green fluorescence in confocal images of internal sections of cells [5]: readily detectable
Shp2^E76K PTP activity in treated cells [7]: lower Shp2^E76K PTP activity
fluorescent signal associated with the cell pellets [9]: substantial amount
reduction of EGF-stimulated Shp2 PTP activity ([10]; 20 µM pre-treatment overnight): 77%
Compound: COC(=O)c1cccc(N/N=C2\C(=O)Nc3ccc(S(=O)(=O)NCc4ccc(F)cc4)cc32)c1 [SPI-112Me, (Z)-3-(2-(5-(N-(4-fluorobenzyl)sulfamoyl)-2-oxoindolin-3-ylidene)hydrazinyl)benzoic acid methyl ester]
amounts of pErk1/2 and Bcl-XL [11]: reduced
effect on IFN-γ-stimulated STAT1 tyrosine phosphorylation [12]: increased amount of tyrosine-phosphorylated STAT1
reduction of EGF-stimulated cell migration ([14]; 12.5 µM): 62%
effect on EGF-stimulated cell migration ([14]; 25 µM): completed blocked
IC50 ([6]; 96 h, read-out: concentration giving a 50% decrease in viable cells): 10 µM
fraction of inhibition ([15]; 6.25 µM SPI-112Me alone): 0.32
fraction of inhibition ([15]; 6.25 µM SPI-112Me plus IFN-γ 100 U/ml): 0.57
fraction of inhibition ([15]; 12.5 µM SPI-112Me alone): 0.71
fraction of inhibition ([15]; 12.5 µM SPI-112Me plus IFN-γ 100 U/ml): 0.84
combination effect with IFN-γ on inhibition of cell growth (Bliss) ([15]; IFN-γ 100 U/ml plus SPI-112Me): synergistic
concentration at which inhibition of EGF-stimulated pErk1/2 signal was observed [16]: 10 µM
activation of ISRE luciferase activity ([17]; 10 µM SPI-112Me plus IFN-γ 50 U/ml): 54%
activation of ISRE luciferase activity ([17]; 25 µM SPI-112Me plus IFN-γ 50 U/ml): 98%
p21 expression [18]: higher levels of p21
effect on EGF-induced paxillin tyrosine dephosphorylation [19]: prevented
apoptotic cells ([20]; 12.5 µM): 9.3%
apoptotic cells ([20]; 25 µM): 18.8%

Compound: IFN-γ: interferon-γ, cytokine used to stimulate STAT1 signaling in HT-29 cells
fraction of inhibition ([15]; IFN-γ 100 U/ml alone): 0.18
activation of ISRE luciferase activity ([17]; IFN-γ 50 U/ml alone, 6 h): 26%
